OXTR ag: activates the human oxytocin receptor. AID 2435. 320,000 tested, 0.32% active. activation, % at 3 µM. CHO-OTR cells, Fluo-8 calcium fluorescence; normalized: DMSO 0%, oxytocin 100%. P30559;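 active = activation above the mean of all tested compounds plus 3 SD, cutoff set per screening run, cut at about 20% in these data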;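 note: peak over basal fluorescence ratio from a 100 s FLIPR kinetic read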
TRPML3 agonist: agonists of human TRPML3 channel. Q8TDD5. HEK293 TRPML3-YFP, Fluo-8 calcium fluorescence; 100% = the carbachol control signal. activation, % at 3 µM. 220,000 tested, 0.29% active. AID 1448;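 active = activation above its plate's cutoff, the mean activation of the plate's test wells plus 3 SD, cut at about 12% in these data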
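Test system – HEK293 line with stable expression of human TRPML3-YFP channel · Control set – carbachol 87 µM final as high control (100%), DMSO as low control (0%) · Signal – Fluo-8 calcium dye fluorescence, ex 470-495, em 515-575 nm · Incubation – 1-h 37 °C dye load, 5-s basal, 120-s post-compound reads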
OXTR potentiate: potentiates the human oxytocin receptor response. CHO-OTR cells, Fluo-8 calcium fluorescence, potentiator mode; 0% = oxytocin EC15, 100% = EC100. 320,000 tested, 0.061% active. activation, % at 3 µM. P30559;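 active = activation above that plate's cutoff, the mean activation of tested compounds plus 3 SD, cut at about 6.6% in these data, passing the limit was not always enough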
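Assay system: CHO-OTR cells, human receptor / Also added: oxytocin at about EC15, sub-maximal agonist stimulus / Dosing: single dose, 3.0 µM nominal final compound concentration / Incubation: 6 min pre-incubation, 100 s read / Technique: Fluo-8 calcium dye fluorescence / Read-out: % activation vs EC15 and EC100 oxytocin / Benchmarks: EC15 oxytocin low, 75 nM oxytocin high / Replicates: singlicate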
V1aR counter: activates human V1a receptor in oxytocin agonist counter-screen; activation, % at 3 µM; AID 2797; 320,000 tested, 0.25% active; CHO-V1R cells, Fluo-8 calcium fluorescence, agonist mode; 0% DMSO, 100% 3 nM vasopressin; P37288;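 active = activation above the mean activation of all tested compounds plus 3 SD, per screening run, cut at about 20% in these data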;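 note: signal is peak over basal fluorescence ratio across a 100 second FLIPR read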
Target sequence (P37288 whole entry, looked up): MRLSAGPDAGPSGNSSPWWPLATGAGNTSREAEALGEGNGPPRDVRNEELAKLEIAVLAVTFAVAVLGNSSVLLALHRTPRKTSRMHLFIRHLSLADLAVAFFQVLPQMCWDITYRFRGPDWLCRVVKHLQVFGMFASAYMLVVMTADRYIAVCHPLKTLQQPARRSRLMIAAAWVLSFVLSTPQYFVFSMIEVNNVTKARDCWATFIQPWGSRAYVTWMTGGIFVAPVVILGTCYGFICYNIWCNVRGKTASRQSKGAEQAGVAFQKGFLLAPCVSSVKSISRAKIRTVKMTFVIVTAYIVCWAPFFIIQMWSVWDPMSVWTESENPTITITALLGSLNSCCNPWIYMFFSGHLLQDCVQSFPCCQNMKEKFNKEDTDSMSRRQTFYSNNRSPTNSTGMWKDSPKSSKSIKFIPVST
TRPN1 ag: agonists of zebrafish TRPN1 channel; HEK293 zebrafish TRPN1-YFP, Fluo-8 calcium fluorescence; 100% = response to 87 µM carbachol; activation, % at 3 µM; 220,000 tested, 0.18% active; AID 1424;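 active = activation above its plate's cutoff, the mean activation of test wells on that plate plus 3 SD, cut at about 19% in these data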
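Material: zebrafish TRPN1-YFP in HEK293 cells; Doses: single test compound dose, 3 µM nominal, 0.3% DMSO; Timing: dye loading 1 h at 37 °C, then 30 min room temperature; Technique: intracellular calcium fluorescence with Fluo-8; Benchmarks: high carbachol 87 µM, low DMSO alone.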
Numbers stand for hits. A selection: hits, their analogues and other compounds. The true share with any hit is near 0.55%.

Screening CC(Oc1cc2oc(=O)cc(-c3ccccc3)c2cc1Cl)C(=O)NCC1CCC(C(=O)O)CC1 (centres undefined) returned OXTR ag inactive, OXTR potentiate inactive and V1aR counter inactive.
Screening Cc1ccc(CC(=O)NCCc2ccc(S(N)(=O)=O)cc2)cc1 returned OXTR ag inactive, OXTR potentiate inactive and V1aR counter inactive.
For O=C(Nc1ccccc1Cc1ccccc1)c1ccccc1NS(=O)(=O)c1ccc(Cl)s1 the results were OXTR ag inactive, TRPML3 agonist inactive, OXTR potentiate inactive, V1aR counter inactive and TRPN1 ag 19.
`Cc1nc(NC(=O)c2ccccc2O)sc1C` gave OXTR ag inactive, OXTR potentiate inactive and V1aR counter inactive.
O=c1c2cc(Br)ccc2nc(-c2cccc(C(F)(F)F)c2)n1O was read as OXTR ag 54, TRPML3 agonist inactive, OXTR potentiate inactive, V1aR counter 61 and TRPN1 ag inactive.
Screening O=C(NC1CCCCCC1)C(=S)NCCc1ccccc1 returned OXTR ag inactive, TRPML3 agonist inactive, OXTR potentiate inactive, V1aR counter inactive and TRPN1 ag inactive.
COC(=O)c1ccccc1-c1c2ccc(=N)cc-2oc2cc(N)ccc12 was read as OXTR ag active, OXTR potentiate inactive and V1aR counter active.
Screening CC(C)n1cc(CN2CCCC(C(=O)Nc3cccc(-c4cc5ccccc5[nH]4)c3)C2)cn1 (centres undefined) returned OXTR ag 24, OXTR potentiate inactive and V1aR counter 26.
For NC(=O)c1nc(C(=O)N2CCN(c3ccccc3)CC2)c2ccccc2n1 the results were OXTR ag inactive, OXTR potentiate inactive and V1aR counter inactive.
CN1C(=O)c2cccc3c(N(C)C)ccc(c23)C1=O was read as OXTR ag 23, OXTR potentiate inactive and V1aR counter 23.
Screening CC1(C)CSC(=NCc2ccccc2)N1C(=O)c1cccc([N+](=O)[O-])c1 returned OXTR ag inactive, TRPML3 agonist 15, OXTR potentiate inactive, V1aR counter inactive and TRPN1 ag 40.
Screening O=S(=O)(Nc1ccccc1)c1cccc2nsnc12 returned OXTR ag inactive, OXTR potentiate inactive and V1aR counter inactive.
CN1CCN(c2ccc(C(F)(F)F)cc2NC(=O)Nc2ccccc2)CC1 was read as OXTR ag 34, OXTR potentiate inactive and V1aR counter 33.
CCOC(=O)c1ccc(S(=O)(=O)N2CCC(C(=O)NCC3CCCCC3)CC2)cc1 was read as OXTR ag inactive, OXTR potentiate inactive and V1aR counter inactive.
Screening C=CCN1C(=O)c2cccc3c(N4CCCCC4)ccc(c23)C1=O returned OXTR ag inactive, TRPML3 agonist inactive, OXTR potentiate inactive, V1aR counter inactive and TRPN1 ag inactive.
For CC(C)(C)NS(=O)(=O)c1ccc(NC(=O)C2CC(=O)N(CCc3ccc(F)cc3)C2)cc1 (centres undefined) the results were OXTR ag inactive, OXTR potentiate inactive and V1aR counter inactive.
Screening Cc1ccc(S(=O)(=O)Nc2cc(C(F)(F)F)ccc2N2CCOCC2)cc1 returned OXTR ag inactive, TRPML3 agonist inactive, OXTR potentiate inactive, V1aR counter inactive and TRPN1 ag inactive.
`COC(=O)CSc1ccsc1C(=O)O` gave OXTR ag inactive, TRPML3 agonist inactive, OXTR potentiate inactive, V1aR counter inactive and TRPN1 ag inactive.
`CN1CCN(C2Cc3ccccc3Sc3ccc(Cl)cc32)CC1` (centres undefined) gave OXTR ag inactive, OXTR potentiate inactive and V1aR counter inactive.
For O=C1N=C(N2CCc3ccccc3C2)S/C1=C\c1cccc(O)c1 the results were OXTR ag inactive, TRPML3 agonist inactive, OXTR potentiate inactive, V1aR counter inactive and TRPN1 ag inactive.
`O=C(O)c1sccc1SCc1ccc(Cl)c(Cl)c1` gave OXTR ag inactive, TRPML3 agonist inactive, OXTR potentiate inactive, V1aR counter 22 and TRPN1 ag inactive.
`O=C(Nc1ccccc1)c1ccc(S(=O)(=O)N2CCCCC2)cc1` gave OXTR ag inactive, TRPML3 agonist inactive, OXTR potentiate inactive, V1aR counter inactive and TRPN1 ag inactive.
`O=C(c1ccc([N+](=O)[O-])cc1)N(Cc1ccc(Br)cc1)N1C(=O)CCCC1=O` gave OXTR ag inactive, TRPML3 agonist 95, OXTR potentiate inactive, V1aR counter inactive and TRPN1 ag 47.
Screening COc1cc(/C=C2\CC/C(=C\c3ccc(OCCO)c(OC)c3)C2=O)ccc1OCCO returned OXTR ag 30, TRPML3 agonist 27, OXTR potentiate inactive, V1aR counter 43 and TRPN1 ag 50.
Screening CC(C)[C@@]1(c2ccc(Cl)cc2)ON(c2ccccc2C(F)(F)F)C1=O returned OXTR ag inactive, OXTR potentiate inactive and V1aR counter inactive.
`Cc1ccccc1-c1cc(C(=O)NCC2CC2)nn1CC1CC(c2cccc([N+](=O)[O-])c2)=NO1` (centres undefined) gave OXTR ag inactive, OXTR potentiate inactive and V1aR counter inactive.
Screening CCOc1ccccc1NS(=O)(=O)c1cn(C)c(=O)n(C)c1=O returned OXTR ag inactive, TRPML3 agonist inactive, OXTR potentiate inactive, V1aR counter inactive and TRPN1 ag inactive.
`CC(C)S(=O)(=O)c1csc(NC(=O)Nc2ccc(Cl)cc2)c1` gave OXTR ag inactive, TRPML3 agonist inactive, OXTR potentiate inactive, V1aR counter inactive and TRPN1 ag 21.
`NC(=O)c1c(NC(=O)CN2CCN(S(=O)(=O)c3ccccc3)CC2)sc2c1CCC2` gave OXTR ag inactive, OXTR potentiate inactive and V1aR counter inactive.
CC(C)(C)c1cc(CCC(=O)NNC(=S)NC(=O)c2ccccc2)cc(C(C)(C)C)c1O was read as OXTR ag 58, TRPML3 agonist inactive, OXTR potentiate inactive, V1aR counter 31 and TRPN1 ag inactive.
`CN1CCN(c2ccc(S(=O)(=O)N3CCCCC3)cc2NC(=O)Cc2ccc(Cl)cc2)CC1` gave OXTR ag 21, TRPML3 agonist inactive, OXTR potentiate inactive, V1aR counter 26 and TRPN1 ag inactive.
`N#CNC(=Nc1cccc(F)c1)SCc1cccc(F)c1` gave OXTR ag inactive, TRPML3 agonist 13, OXTR potentiate inactive, V1aR counter inactive and TRPN1 ag inactive.
For Cc1ccc(CSC(Nc2ccc(F)cc2)=C(C#N)C#N)cc1 the results were OXTR ag inactive, TRPML3 agonist 15, OXTR potentiate inactive, V1aR counter inactive and TRPN1 ag 25.

Screens as filed in PubChem.
